Experimental data reported in paper PMC4958579 (Cell chemical biology, 2016).
Each block holds one compound with its values, some of them ahead of it.

How the values were obtained:
[1] = test system: KDM4A catalytic domain (residues 1-350); experiment: Demethylase inhibition, KDM4A catalytic domain; assay type: biochemical
[2] = biological target: Flag-tagged full-length KDM5A (Homo sapiens, UniProt P29375); experiment: AlphaLISA / AlphaScreen demethylase assay, KDM5A; assay type: biochemical; details: nanomolar enzyme concentration; two independent assays
Procedure, shortened: (§1)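 Full-length human enzymes, Flag-tagged and purified from Sf21 insect cells, assayed for demethylation by AlphaScreen.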

[3] = biological target: KDM6B catalytic domain (residues 1043-1682) (Homo sapiens, UniProt O15054); experiment: AlphaScreen demethylase assay, KDM6B; assay type: biochemical; details: at 50 μM, the highest inhibitor concentration tested
KDM6B catalytic domain (residues 1043-1682), sequence (O15054 1043-1682 isoform O15054-1): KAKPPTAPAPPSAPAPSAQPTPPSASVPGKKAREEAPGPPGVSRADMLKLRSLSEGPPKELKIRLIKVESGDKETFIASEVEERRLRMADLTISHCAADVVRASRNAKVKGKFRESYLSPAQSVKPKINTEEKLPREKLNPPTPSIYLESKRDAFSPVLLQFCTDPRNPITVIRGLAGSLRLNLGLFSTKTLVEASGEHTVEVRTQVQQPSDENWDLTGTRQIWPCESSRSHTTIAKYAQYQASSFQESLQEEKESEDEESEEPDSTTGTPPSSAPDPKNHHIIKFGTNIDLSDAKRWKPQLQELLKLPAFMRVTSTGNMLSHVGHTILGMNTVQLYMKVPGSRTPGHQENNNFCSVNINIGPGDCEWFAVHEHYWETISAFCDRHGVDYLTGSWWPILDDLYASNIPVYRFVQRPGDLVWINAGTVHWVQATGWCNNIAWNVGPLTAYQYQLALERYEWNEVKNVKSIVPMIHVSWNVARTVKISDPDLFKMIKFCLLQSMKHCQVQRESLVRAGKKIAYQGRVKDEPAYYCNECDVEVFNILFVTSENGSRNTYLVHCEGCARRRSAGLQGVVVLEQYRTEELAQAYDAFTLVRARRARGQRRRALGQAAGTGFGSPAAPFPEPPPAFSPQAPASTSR
Procedure, shortened: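 Purified KDM6B catalytic domain (residues 1043-1682) was assayed by AlphaScreen for demethylase activity across a test-compound concentration series, with 50 μM the highest concentration tested. IC50 was averaged from 4 independent experiments, with S.E.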

[4] = biological target: Flag-tagged full-length KDM5C (Homo sapiens, UniProt P41229); experiment: AlphaLISA / AlphaScreen demethylase assay, KDM5C; assay type: biochemical; details: nanomolar enzyme concentration; two independent assays
Flag-tagged full-length KDM5C, sequence (P41229 whole entry): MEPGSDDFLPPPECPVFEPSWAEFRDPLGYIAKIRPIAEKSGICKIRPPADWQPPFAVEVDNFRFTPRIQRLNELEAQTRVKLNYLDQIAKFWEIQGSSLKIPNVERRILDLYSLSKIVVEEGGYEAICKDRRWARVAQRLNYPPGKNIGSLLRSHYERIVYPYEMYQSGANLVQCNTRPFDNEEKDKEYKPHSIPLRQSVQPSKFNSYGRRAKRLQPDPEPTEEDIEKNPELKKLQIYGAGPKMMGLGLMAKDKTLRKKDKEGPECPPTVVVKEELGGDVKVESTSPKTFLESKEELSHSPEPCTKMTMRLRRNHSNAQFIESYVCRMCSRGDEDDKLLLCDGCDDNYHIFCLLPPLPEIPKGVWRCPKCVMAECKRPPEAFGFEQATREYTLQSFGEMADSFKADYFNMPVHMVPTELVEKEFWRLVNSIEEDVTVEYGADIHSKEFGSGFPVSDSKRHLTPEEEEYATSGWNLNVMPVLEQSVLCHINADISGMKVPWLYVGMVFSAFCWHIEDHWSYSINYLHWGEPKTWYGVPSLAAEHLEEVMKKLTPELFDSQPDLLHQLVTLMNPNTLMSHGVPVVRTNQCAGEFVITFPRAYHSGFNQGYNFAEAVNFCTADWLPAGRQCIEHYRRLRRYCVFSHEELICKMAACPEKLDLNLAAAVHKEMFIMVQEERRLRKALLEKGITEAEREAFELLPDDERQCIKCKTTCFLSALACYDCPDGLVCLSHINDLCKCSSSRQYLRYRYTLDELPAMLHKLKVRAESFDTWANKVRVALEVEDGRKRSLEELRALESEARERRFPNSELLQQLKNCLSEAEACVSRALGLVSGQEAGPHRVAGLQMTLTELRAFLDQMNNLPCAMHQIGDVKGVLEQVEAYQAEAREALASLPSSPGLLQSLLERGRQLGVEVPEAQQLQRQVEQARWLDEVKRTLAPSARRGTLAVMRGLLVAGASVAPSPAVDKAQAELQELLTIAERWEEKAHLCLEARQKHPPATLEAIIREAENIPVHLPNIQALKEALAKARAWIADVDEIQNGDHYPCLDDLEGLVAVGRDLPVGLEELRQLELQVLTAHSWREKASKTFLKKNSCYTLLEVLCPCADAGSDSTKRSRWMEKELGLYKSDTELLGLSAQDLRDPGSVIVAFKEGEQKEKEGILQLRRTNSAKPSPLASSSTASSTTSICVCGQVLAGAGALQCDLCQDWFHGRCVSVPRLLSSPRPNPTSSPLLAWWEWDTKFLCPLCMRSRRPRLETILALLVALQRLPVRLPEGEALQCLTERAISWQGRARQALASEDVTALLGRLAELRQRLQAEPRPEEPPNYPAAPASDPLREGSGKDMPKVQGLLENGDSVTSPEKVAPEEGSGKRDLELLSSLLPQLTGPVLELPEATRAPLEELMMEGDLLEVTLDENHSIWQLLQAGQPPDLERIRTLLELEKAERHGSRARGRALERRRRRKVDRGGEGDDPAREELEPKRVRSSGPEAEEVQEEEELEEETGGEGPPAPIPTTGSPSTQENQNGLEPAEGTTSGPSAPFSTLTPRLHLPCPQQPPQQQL
Procedure, shortened: as §1

full-length KDM6A = full-length KDM6A (Homo sapiens, UniProt O15550); experiment: AlphaScreen demethylase assay, KDM6A; assay type: biochemical; details: at 50 μM, the highest inhibitor concentration tested
full-length KDM6A, sequence (O15550 whole entry, species assumed): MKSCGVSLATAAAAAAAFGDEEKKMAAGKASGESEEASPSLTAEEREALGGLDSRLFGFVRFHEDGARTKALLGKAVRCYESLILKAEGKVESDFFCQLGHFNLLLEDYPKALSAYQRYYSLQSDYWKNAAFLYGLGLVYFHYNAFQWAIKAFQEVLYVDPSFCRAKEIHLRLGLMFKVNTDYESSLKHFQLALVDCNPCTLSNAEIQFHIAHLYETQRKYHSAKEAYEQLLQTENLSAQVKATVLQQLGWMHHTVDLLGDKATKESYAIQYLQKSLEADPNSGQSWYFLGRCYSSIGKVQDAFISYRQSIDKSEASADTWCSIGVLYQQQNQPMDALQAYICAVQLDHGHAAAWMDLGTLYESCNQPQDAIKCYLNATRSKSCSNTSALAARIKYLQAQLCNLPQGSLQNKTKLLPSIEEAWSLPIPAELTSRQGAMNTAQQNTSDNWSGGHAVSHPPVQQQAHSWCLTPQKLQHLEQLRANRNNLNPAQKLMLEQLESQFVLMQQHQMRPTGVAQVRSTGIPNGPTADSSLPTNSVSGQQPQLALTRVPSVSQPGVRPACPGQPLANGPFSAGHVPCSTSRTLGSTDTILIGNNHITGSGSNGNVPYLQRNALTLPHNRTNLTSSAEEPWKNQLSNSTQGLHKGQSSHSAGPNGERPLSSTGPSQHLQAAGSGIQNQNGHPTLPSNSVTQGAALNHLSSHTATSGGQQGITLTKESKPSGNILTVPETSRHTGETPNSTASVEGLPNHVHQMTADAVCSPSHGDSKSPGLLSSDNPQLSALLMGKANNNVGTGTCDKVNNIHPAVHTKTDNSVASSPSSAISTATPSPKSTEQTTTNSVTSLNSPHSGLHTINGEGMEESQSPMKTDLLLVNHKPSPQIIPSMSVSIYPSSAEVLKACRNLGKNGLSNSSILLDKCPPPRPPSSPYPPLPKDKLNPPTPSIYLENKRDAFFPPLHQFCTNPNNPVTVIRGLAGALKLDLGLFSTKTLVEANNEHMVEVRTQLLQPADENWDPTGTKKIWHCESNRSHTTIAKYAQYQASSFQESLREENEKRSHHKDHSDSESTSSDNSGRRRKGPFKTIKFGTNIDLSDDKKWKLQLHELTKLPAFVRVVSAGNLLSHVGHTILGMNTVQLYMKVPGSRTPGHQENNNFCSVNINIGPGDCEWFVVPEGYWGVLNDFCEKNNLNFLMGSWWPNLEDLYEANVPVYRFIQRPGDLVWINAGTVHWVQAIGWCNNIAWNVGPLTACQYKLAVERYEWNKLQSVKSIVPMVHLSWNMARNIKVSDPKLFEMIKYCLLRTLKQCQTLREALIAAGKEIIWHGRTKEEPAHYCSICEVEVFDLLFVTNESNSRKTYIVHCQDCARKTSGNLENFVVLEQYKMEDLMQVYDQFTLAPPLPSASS
Procedure, shortened: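 Full-length KDM6A demethylase activity measured by AlphaScreen with test compound up to 50 μM, the highest concentration tested. Two independent experiments; average and S.E. reported.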

[5] = biological target: Flag-tagged full-length KDM5B (Homo sapiens, UniProt Q9UGL1); experiment: AlphaLISA / AlphaScreen demethylase assay, KDM5B; assay type: biochemical; details: nanomolar enzyme concentration; two independent assays
Flag-tagged full-length KDM5B, sequence (Q9UGL1 whole entry): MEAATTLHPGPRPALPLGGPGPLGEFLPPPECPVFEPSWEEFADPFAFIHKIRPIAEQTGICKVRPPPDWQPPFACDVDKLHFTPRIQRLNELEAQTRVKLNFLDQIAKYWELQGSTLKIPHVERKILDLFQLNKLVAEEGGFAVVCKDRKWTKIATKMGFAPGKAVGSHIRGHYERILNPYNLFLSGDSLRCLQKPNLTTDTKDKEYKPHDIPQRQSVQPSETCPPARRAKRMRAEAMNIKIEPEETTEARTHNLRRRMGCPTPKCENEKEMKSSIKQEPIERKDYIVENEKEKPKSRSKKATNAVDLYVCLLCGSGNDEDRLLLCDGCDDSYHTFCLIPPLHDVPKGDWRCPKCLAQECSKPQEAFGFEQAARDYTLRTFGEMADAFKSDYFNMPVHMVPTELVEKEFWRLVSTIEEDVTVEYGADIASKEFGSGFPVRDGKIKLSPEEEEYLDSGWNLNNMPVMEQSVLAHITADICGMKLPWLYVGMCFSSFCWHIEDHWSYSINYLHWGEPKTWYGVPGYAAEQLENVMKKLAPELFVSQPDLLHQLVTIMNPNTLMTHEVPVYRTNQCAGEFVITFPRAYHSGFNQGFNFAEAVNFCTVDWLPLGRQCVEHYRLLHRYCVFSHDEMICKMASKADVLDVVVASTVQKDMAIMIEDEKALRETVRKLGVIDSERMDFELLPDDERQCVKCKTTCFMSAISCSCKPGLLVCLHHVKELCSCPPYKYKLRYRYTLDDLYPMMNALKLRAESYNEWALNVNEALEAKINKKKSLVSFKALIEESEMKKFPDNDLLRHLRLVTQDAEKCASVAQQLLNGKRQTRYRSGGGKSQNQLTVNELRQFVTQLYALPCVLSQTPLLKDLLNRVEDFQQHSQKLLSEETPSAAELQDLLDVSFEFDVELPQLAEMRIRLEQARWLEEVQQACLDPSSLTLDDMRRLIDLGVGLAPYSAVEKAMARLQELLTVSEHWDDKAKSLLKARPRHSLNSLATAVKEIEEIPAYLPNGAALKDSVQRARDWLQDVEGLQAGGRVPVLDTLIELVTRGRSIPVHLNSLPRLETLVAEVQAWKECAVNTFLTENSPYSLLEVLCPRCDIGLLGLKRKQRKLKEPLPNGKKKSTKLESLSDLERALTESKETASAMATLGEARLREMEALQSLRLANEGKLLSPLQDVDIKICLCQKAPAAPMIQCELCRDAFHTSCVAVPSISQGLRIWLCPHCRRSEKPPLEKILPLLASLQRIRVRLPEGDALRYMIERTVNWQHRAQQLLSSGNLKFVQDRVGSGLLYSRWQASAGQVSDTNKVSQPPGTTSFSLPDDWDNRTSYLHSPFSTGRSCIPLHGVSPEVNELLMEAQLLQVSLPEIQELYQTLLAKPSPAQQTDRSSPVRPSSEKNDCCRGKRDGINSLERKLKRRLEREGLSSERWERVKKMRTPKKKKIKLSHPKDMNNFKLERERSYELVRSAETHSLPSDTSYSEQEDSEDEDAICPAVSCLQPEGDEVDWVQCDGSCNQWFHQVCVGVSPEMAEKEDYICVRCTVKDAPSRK
Procedure, shortened: as §1

MDA-MB-231 cells [6] = experiment: Western blot of global histone methylation, MDA-MB-231; assay type: cell-based, human; details: 5 μM, 3 days
Procedure, shortened: (§2)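 Cells were exposed to DMSO or 5 μM test compound for 3 days and histone marks detected by western blot. Fold is H3K4me3 band intensity over total H3, normalized to the DMSO control. Data are from biological duplicate experiments, each run in duplicate.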

MCF7 cells [7] = experiment: Colony formation assay, MCF7; assay type: cell-based, human; details: 5 μM
Procedure, shortened: (§3)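 Cells were treated with DMSO or 5 μM test compound and colonies quantified by image intensity. Percent intensity was normalized to the average percent intensity of DMSO-treated cells, with SEM error bars. Data are from biological duplicate experiments, each run in triplicate.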

[8] = test system: MCF10A immortalized, non-transformed mammary epithelial cells; experiment: Colony formation assay, MCF10A; assay type: cell-based, human; details: 5 μM
MDA-MB-231 cells [9] = experiment: Colony formation assay, MDA-MB-231; assay type: cell-based, human; details: 5 μM
Procedure, shortened: as §3

ZR-75-1 cells = experiment: Colony formation assay, ZR-75-1; assay type: cell-based, human; details: 5 μM
Procedure, shortened: as §3

PC9 lung cancer cells = experiment: Colony formation assay, PC9; assay type: cell-based, human; details: 5 μM
MCF7 cells [10] = experiment: Real time RT-PCR of KDM5 target genes, MCF7; assay type: cell-based, human; details: 5 μM for 3 days
Procedure, shortened: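 MCF7 cells were exposed to DMSO or 5 μM test compound for 3 days. BRCA1, STK6, BUB3, BUB1B, MT1F and MT1H mRNA levels were then quantified by real-time RT-PCR, with SEM error bars.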

MCF7 cells [11] = experiment: Western blot of global histone methylation, MCF7; assay type: cell-based, human; details: 5 μM, 3 days
Procedure, shortened: as §2

BT474 cells = experiment: Colony formation assay, BT474; assay type: cell-based, human; details: 5 μM
Procedure, shortened: as §3

KDM5B and KDM5C = details: ref Horton et al., 2016; cited from earlier work

weaker potency against KDM4A catalytic domain than against KDM5B catalytic domain or full length KDM5B [1]: ~ 10 fold
IC50, full-length KDM5A [2]: nanomolar range
inhibition of KDM6B activity [3]: ≤ 50%
IC50, full-length KDM5C [4]: nanomolar range
inhibition of KDM6A activity (full-length KDM6A): ≤ 50%
IC50, full-length KDM5B [5]: nanomolar range
Structure (SMILES): CCN(CCN(C)C)C(=O)CNCc1cc(C(=O)O)ccn1 [KDM5-C49]

Structure (SMILES): CCOC(=O)c1ccnc(CNCC(=O)N(CC)CCN(C)C)c1 [KDM5-C70]
H3K4me2/me1, H3K27me3, H3K9me3/H3K36me3 levels (MDA-MB-231 cells [6]): little impact
global levels of H3K4me3 (MDA-MB-231 cells [6]): significantly increased
growth inhibited (colony formation) (MCF7 cells [7]): 85%
effect on colony formation [8]: none were significantly affected
effect on colony formation (MDA-MB-231 cells [9]): none were significantly affected
growth inhibited (colony formation) (ZR-75-1 cells): 70%
effect on colony formation (PC9 lung cancer cells): none were significantly affected
expression of MT1F mRNA (MCF7 cells [10]): increase
expression of MT1H mRNA (MCF7 cells [10]): increase
H3K4me2/me1, H3K27me3, H3K9me3/H3K36me3 levels (MCF7 cells [11]): little impact
global levels of H3K4me3 (MCF7 cells [11]): significantly increased
growth inhibited (colony formation) (BT474 cells): 97%

Structure (SMILES): O=C(O)CCNc1cc(N2CCc3ccccc3CC2)nc(-c2ccccn2)n1 [GSK-J1]
more active against KDM5C than against KDM5B (KDM5B and KDM5C): ~ 8.5 fold

Structure (SMILES): Clc1ccc(N/N=C(\c2ccccc2)c2ccccn2)nc1 [JIB-04]
increased potency against KDM5B compared to KDM5C (KDM5B and KDM5C): ~ 8 fold
